The source made the active and inactive calls. The calls are words filed in the database; no cut-off is given here.
Legend:
[1] = tested on: Neutrophil; test: Cytotoxicity against human neutrophils assessed as reduction in cell viability up to 10 uM up to 30 mins by light microscopic and trypan blue exclusion assay; assay type: cell-based; conditions: 0.5 h
In short: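 Isolated human blood neutrophils (dextran sedimentation, Nycoprep, hypotonic lysis) in PBS pH 7.4 with 1 mg/mL glucose and 1 mM CaCl2. Compounds tested up to 10 μM for 30 min. Viability scored by light microscopy with trypan blue exclusion.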

[2] = target: T1, Prostaglandin E synthase (Homo sapiens, UniProt O14684); test: Inhibition of human A549 cell microsomal membrane-derived mPGES-1 assessed as reduction in conversion of PGH2 to PGE2 preincubated for 15 mins followed by PGH2 addition measured after 1 min by RP-HPLC analysis; assay type: cell-based
T1 sequence (O14684 whole entry): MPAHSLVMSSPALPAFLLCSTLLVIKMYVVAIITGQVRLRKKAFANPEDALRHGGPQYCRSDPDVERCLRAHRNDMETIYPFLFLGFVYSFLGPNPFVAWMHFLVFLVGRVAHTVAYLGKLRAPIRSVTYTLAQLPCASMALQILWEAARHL

[3] = target: T2, Polyunsaturated fatty acid 5-lipoxygenase (Homo sapiens, UniProt P09917); test: Inhibition of 5-LO in human peripheral blood neutrophils using arachidonic acid as substrate preincubated for 15 mins followed by substrate addition measured after 10 mins in presence of Ca2+ ionophore A23187 by RP-HPLC analysis
T2 sequence (P09917 whole entry): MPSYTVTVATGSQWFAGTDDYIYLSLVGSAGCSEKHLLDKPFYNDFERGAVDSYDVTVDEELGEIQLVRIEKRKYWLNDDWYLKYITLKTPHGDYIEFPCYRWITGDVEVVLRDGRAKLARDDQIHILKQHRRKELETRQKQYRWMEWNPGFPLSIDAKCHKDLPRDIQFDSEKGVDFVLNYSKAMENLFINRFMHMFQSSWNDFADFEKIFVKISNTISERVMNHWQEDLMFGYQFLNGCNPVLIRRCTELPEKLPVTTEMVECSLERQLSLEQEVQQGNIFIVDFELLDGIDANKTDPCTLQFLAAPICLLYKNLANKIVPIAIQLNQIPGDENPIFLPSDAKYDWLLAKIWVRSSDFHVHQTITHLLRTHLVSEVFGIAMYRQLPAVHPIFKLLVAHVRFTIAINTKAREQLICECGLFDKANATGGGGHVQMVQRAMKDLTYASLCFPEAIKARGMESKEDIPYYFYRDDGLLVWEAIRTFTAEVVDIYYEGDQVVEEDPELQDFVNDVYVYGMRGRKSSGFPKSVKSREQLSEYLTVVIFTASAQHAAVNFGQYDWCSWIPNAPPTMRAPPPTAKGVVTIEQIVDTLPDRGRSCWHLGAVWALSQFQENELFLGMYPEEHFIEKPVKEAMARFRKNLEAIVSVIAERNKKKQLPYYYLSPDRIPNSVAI

[4] = target: T3, Polyunsaturated fatty acid 5-lipoxygenase (Homo sapiens) (UniProt P09917); test: Inhibition of human recombinant 5-LO expressed in Escherichia coli MV1190 assessed as residual activity at 10 uM using arachidonic acid as substrate preincubated for 10 mins followed by substrate addition measured after 10 mins by RP-HPLC analysis relative to control
T3 sequence (whole entry): T2 sequence (P09917 whole entry)
In short: (§1)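 Human 5-LO expressed in E. coli MV1190, partially purified on ATP-agarose, diluted in PBS with 1 mM EDTA and 1 mM ATP. Held 10 min at 4 °C with compound, warmed 30 s to 37 °C, started with 2 mM CaCl2 plus 20 μM AA. Run 10 min at 37 °C, stopped with methanol. LTB4 trans-isomers and 5-H(p)ETE measured by RP-HPLC. IC50 from 4–5 concentrations; n = 3–4.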

[5] = target: T2, Polyunsaturated fatty acid 5-lipoxygenase; test: Inhibition of human recombinant 5-LO expressed in Escherichia coli MV1190 using arachidonic acid as substrate preincubated for 10 mins followed by substrate addition measured after 10 mins by RP-HPLC analysis; in short: as §1
[6] = tested on: Mus musculus; test: Anti inflammatory activity in CD-1 mouse assessed as reduction in zymosan-induced LTC4 level in peritoneal exudates at 10 mg/kg, ip preincubated for 30 mins followed by zymosan addition measured after 30 mins by enzyme immunoassay relative to control; assay type: functional; design: scale not given: the % may be the effect or the level left
[7] = tested on: Mus musculus; test: Anti inflammatory activity in CD-1 mouse assessed as reduction in zymosan-induced PGE2 by measuring PGE2 level in peritoneal exudates at 10 mg/kg, ip preincubated for 30 mins followed by zymosan addition measured after 30 mins by enzyme immunoassay (reference value: 10.5 +/- 1.34 ng/ml); assay type: functional
[8] = tested on: Mus musculus; test: Anti inflammatory activity in CD-1 mouse assessed as reduction in zymosan-induced LTC4 by measuring LTC4 level in peritoneal exudates at 10 mg/kg, ip preincubated for 30 mins followed by zymosan addition measured after 30 mins by enzyme immunoassay (reference value: 92.2 +/- 12.8 ng/ml); assay type: functional
[9] = target: T3, Polyunsaturated fatty acid 5-lipoxygenase (Homo sapiens); test: Reversible inhibition of human recombinant 5-LO expressed in Escherichia coli MV1190 using arachidonic acid as substrate preincubated for 15 mins followed by 10 fold dilution measured after 10 mins by RP-HPLC analysis
In short: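 Semipurified recombinant human 5-LO in the cell-free assay (2 mM CaCl2, 20 μM AA, 10 min at 37 °C, RP-HPLC read-out). Reversibility tested by wash-out using 10-fold dilution. Means ± SEM, n = 3–4.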

[10] = target: T3, Polyunsaturated fatty acid 5-lipoxygenase (Homo sapiens); test: Competitive inhibition of human recombinant 5-LO expressed in Escherichia coli MV1190 using different concentration of arachidonic acid as substrate preincubated for 15 mins followed by substrate addition measured after 10 mins by RP-HPLC analysis; conditions: in the assay text read “preincubated for 10 mins” for “preincubated for 15 mins”
In short: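 Semipurified recombinant human 5-LO assayed in the cell-free format with CaCl2 and varying AA concentrations, products measured by RP-HPLC. Representative experiment of three independent runs.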

[11] = tested on: Mus musculus; test: Anti inflammatory in CD-1 mouse assessed as reduction in zymosan-induced inflammatory cell infiltration level in peritoneal exudates at 10 mg/kg, ip preincubated for 30 mins followed by zymosan addition measured after 4 hr relative to control; assay type: functional; design: scale not given: the % may be the effect or the level left
[12] = tested on: Mus musculus; test: (§2) Anti inflammatory in CD-1 mouse assessed as reduction in zymosan-induced inflammatory cell infiltration by measuring inflammatory cell level in peritoneal exudates at 10 mg/kg, ip preincubated for 30 mins followed by zymosan addition measured after 4 hrs […] (reference value: 7.3 +/- 0.72 10^6); assay type: functional
[13] = tested on: Mus musculus; test: Anti inflammatory activity in CD-1 mouse assessed as reduction in zymosan-induced PGE2 by measuring PGE2 level in peritoneal exudates at 5 mg/kg, ip preincubated for 30 mins followed by zymosan addition measured after 30 mins by enzyme immunoassay (reference value: 10.5 +/- 1.34 ng/ml); assay type: functional
[14] = tested on: Mus musculus; test: as §2, with “at 5” for “at 10”; assay type: functional

Row | Structure (SMILES) | IC50 [2] [µM] | IC50 [3] [µM] | Activity [4] [%] | IC50 [5] [µM] | Activity [1] | also measured
1 | CC(=O)c1c(O)cc(O)c(CC=C(C)C)c1O | > 10 | – | – | – | Non-Toxic | –
2 | CC(=O)c1c(O)c(CC=C(C)C)c(O)c(C(CC(C)C)c2c(O)c(CC=C(C)C)c(O)c(C(C)=O)c2O)c1O | > 10 | > 10 | > 50 | > 10 | Non-Toxic | –
3 | COc1c(CC=C(C)C)c(O)c(C(CC(C)C)c2c(O)c3c(c(C(C)=O)c2O)OC(C)(C)C=C3)c(O)c1C(C)=O (configuration not stated) | 4.2 | > 10 | < 50 | 6 | Non-Toxic | –
4 | COc1ccc2c(c1)c(CC(=O)O)c(C)n2C(=O)c1ccc(Cl)cc1 [INDOMETHACIN] | – | – | – | – | – | Activity [13]: 3.52 ng/mL; Activity [14]: 2.08 ×10⁶ No_unit
5 | CC(c1cc2ccccc2s1)N(O)C(N)=O (configuration not stated) [ZILEUTON] | – | – | – | – | – | Activity [8]: 65 ng/mL
6 | CC(=O)c1c(O)c(C/C=C(/C)CCC=C(C)C)c(O)c(C(CC(C)C)c2c(O)c(C/C=C(\C)CCC=C(C)C)c(O)c(C(C)=O)c2O)c1O (configuration not stated) | 5.34 | > 10 | < 50 | 3.6 | Non-Toxic | –
7 | C=C(C)C1Cc2c(O)c(C(CC(C)C)c3c(O)c4c(c(C(C)=O)c3O)OC(C(=C)C)C4)c(O)c(C(C)=O)c2O1 (configuration not stated) | > 10 | 5 | < 50 | > 10 | Non-Toxic | –

Second part, led by results:

Row | IC50 [2] [µM] | IC50 [3] [µM] | Activity [4] [%] | IC50 [5] [µM] | Structure (SMILES) | Activity [1] | also measured
8 | 1.1 | 4.5 | < 50 | > 10 | COc1c(CC=C(C)C)c(O)c(C(CC(C)C)c2c(O)c3c(c(C(C)=O)c2O)OC(C(C)(C)O)C3)c(O)c1C(C)=O (configuration not stated) | Non-Toxic | –
9 | 1.1 | 2.3 | < 50 | 2.7 | COc1c(CC=C(C)C)c(O)c(C(CC(C)C)c2c(O)c(CC=C(C)C)c(O)c(C(C)=O)c2O)c(O)c1C(C)=O (configuration not stated) | Non-Toxic | –
10 | 3.5 | 1.4 | < 50 | 1 | CC(=O)c1c(O)cc(O)c(C/C=C(\C)CCC=C(C)C)c1O | Non-Toxic | Activity [6]: 38%; Activity [7]: 11.3 ng/mL; Activity [8]: 57.3 ng/mL; inhibition [9]: Active; inhibition [10]: inactive; Activity [11]: 32%; Activity [12]: 5 ×10⁶ No_unit
11 | 1.3 | 7.3 | < 50 | 5.3 | COc1c(CC=C(C)C)c(O)c(C(CC(C)C)c2c(O)c(C(C)=O)c(O)c3c2OC(C(C)(C)O)C3)c(O)c1C(C)=O (configuration not stated) [ACROFOLIONE A] | Non-Toxic | –
12 | 1 | 6.3 | < 50 | 1.7 | CC(=O)c1c(O)cc(O)c(C(CC(C)C)c2c(O)cc(O)c(C(C)=O)c2O)c1O | Non-Toxic | –
13 | 1.1 | 6.3 | < 50 | 2.5 | C=C(C)[C@@H](O)Cc1c(O)c(C(C)=O)c(O)c(C(CC(C)C)c2c(O)c(CC=C(C)C)c(OC)c(C(C)=O)c2O)c1O (some centres not stated) | Non-Toxic | –
14 | 2.7 | 5.3 | < 50 | 7.3 | COc1c(CC=C(C)C)c(O)c(C(CC(C)C)c2c(O)c3c(c(C(C)=O)c2O)OC(C)(C)C(O)C3)c(O)c1C(C)=O (configuration not stated) | Non-Toxic | –
15 | 1.9 | 5 | < 50 | 2 | COc1c(CC=C(C)C)c(O)c(C(CC(C)C)c2c(O)c(C(C)=O)c(O)c3c2OC(C)(C)C(O)C3)c(O)c1C(C)=O (configuration not stated) | Non-Toxic | –
16 | 1.2 | > 10 | < 50 | 2.4 | CC(=O)c1c(O)c(C(CC(C)C)c2c(O)c3c(c(C(C)=O)c2O)OC(C)(C)C=C3)c(O)c2c1OC(C)(C)C=C2 | Non-Toxic | –
